In ChEMBL document CHEMBL4376878, “Potent Thiophene Antagonists of Human Complement C3a Receptor with Anti-Inflammatory Activity” (J Med Chem, 2020):
Activity calls are given as the source filed them. No cut-off for these calls is given here. Residues, ends and D or L forms follow the SMILES beside them.

Key:
[1] = target: T1, C3a anaphylatoxin chemotactic receptor (Homo sapiens) (UniProt Q16581); assay: (§1) Antagonist at C3a receptor in human LAD2 cells assessed as inhibition of C3a-induced beta-hexosaminidase release preincubated for 30 mins followed by C3a addition; format: cell-based
T1 sequence (whole entry): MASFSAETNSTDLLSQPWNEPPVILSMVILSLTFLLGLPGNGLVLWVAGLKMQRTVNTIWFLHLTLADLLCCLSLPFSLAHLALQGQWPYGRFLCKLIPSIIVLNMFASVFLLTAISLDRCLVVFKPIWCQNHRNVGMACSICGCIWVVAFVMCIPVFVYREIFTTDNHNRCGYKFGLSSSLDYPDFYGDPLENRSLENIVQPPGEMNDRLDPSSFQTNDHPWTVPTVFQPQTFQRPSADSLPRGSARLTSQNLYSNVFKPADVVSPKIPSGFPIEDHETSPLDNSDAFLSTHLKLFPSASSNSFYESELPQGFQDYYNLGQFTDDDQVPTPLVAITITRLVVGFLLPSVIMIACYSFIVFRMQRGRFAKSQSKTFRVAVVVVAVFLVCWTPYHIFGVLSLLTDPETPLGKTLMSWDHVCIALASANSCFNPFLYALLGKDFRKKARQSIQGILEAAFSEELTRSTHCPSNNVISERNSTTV
In short: (§2)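 LAD2 mast cells grown with SCF, 1 × 10⁴ cells/well seeded overnight and presensitized overnight with IgE (100 ng/mL). Compounds preincubated 30 min at 37 °C in 0.1 M HEPES pH 7.4, then C3a added and β-hexosaminidase release measured. IC50 is concentration inhibiting 50% of release induced by 100 nM C3a; n ≥ 3.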

[2] = target: T2, C3a anaphylatoxin chemotactic receptor (Homo sapiens, UniProt Q16581); assay: as §1; format: cell-based; in short: as §2
T2 sequence (Q16581 whole entry): T1 sequence (whole entry)

[3] = Volume of distribution in Wistar rat at 0.5 mg/kg, iv by LC-MS/MS analysis; format: ADME, organism-based; conditions: in vivo
In short: (§3)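 Male Wistar rats with jugular vein catheter, fasted overnight; dosed p.o. by gavage in olive oil or i.v. via catheter in 50% DMSO. Blood drawn from conscious unrestrained rats 5 min before dosing, then 5, 15, 30 min and 1–8 h after. Volume replaced with heparinized saline. Rats fed after 4 h sample. n = 3 per route.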

[4] = target: T1, C3a anaphylatoxin chemotactic receptor (Homo sapiens); assay: Potency index, ratio of SB290157 IC50 to test compound IC50 for antagonist activity at C3a receptor in human MDM cells; format: cell-based
[5] = Cmax in Wistar rat at 10 mg/kg, po by LC-MS/MS analysis; format: ADME, organism-based; design: dose 10 mg/kg, route oral; conditions: in vivo; in short: as §3
[6] = Stability of the compound in rat liver microsomes assessed as compound degradation at 1 uM preincubated for 5 mins followed by NADPH addition and measured after 1 hr by LC-MS/MS analysis; format: ADME, Microsome; conditions: read-out: Drug degradation
In short: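 Compound at 1 μM in 100 mM phosphate buffer pH 7.4 with 0.1% DMSO was mixed with rat liver microsomes and preincubated 5 min at 37 °C before NADPH was added. Samples taken at 0, 5, 15, 30 and 60 min, quenched in MeCN/H₂O 9:1 and analyzed by LC-MS/MS. Microsome activity checked with SLIGRL-NH₂; n = 3.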

[7] = Clearance in Wistar rat at 0.5 mg/kg, iv by LC-MS/MS analysis; format: ADME, organism-based; conditions: in vivo; in short: as §3
[8] = target: T1, C3a anaphylatoxin chemotactic receptor (Homo sapiens); assay: Potency index, ratio of SB290157 IC50 to test compound IC50 for antagonist activity at C3a receptor in human LAD2 cells assessed as inhibition of C3a-induced beta-hexosaminidase release; format: cell-based
[9] = target: T1, C3a anaphylatoxin chemotactic receptor (Homo sapiens); assay: Displacement of Eu-DTPA-C3a from Galpha16-coupled C3a receptor (unknown origin) expressed in HEK293 cells measured after 60 mins by time-resolved fluorescence assay; format: cell-based
Rattus norvegicus [10] = assay: Antiinflammatory activity in Wistar rat model of BR103-induced paw edema assessed as reduction in hind paw swelling at 10 mg/kg, po administered via gavage pretreated for 2 hrs followed by BR103 challenge and measured after 30 mins by digital caliper method relative to control; format: functional; design: scale not given: the % may be the effect or the level left
In short: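 Male Wistar rats were given antagonist at 10 mg/kg by oral gavage in olive oil 2 h before intraplantar BR103 (350 μg in 100 μL of 5% DMSO). Sham paws received vehicle; sham and control rats received olive oil only. Paw thickness and width were measured with digital calipers at 0, 0.5, 1 and 2 h after agonist; n = 3 per group.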

[11] = Elimination half-life in Wistar rat at 0.5 mg/kg, iv by LC-MS/MS analysis; format: ADME, organism-based; conditions: in vivo, read-out: beta t1/2; in short: as §3
[12] = target: T2, C3a anaphylatoxin chemotactic receptor; assay: (§4) Antagonist activity at C3a receptor in human MDM cells assessed as inhibition of C3a-induced intracellular calcium release preincubated for 30 mins followed by C3a addition and measured at 1 sec interval for => 200 secs by Fluo-3 AM dye-based FLIPR assay; format: functional, cell-based
In short: (§5)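 Macrophages were derived from CD14⁺ monocytes (M-CSF, 7 days) and dye-loaded with 4 μM Fluo-3 AM for 1 h at 37 °C in HBSS/probenecid/HEPES, pH 7.4. Antagonist was preincubated for 30 min at 37 °C before addition of synthetic full-length human C3a (100 nM). FLIPR fluorescence was read at ex 495/em 520 nm. Percent response was plotted against log concentration; n ≥ 3.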

[13] = AUC (0 to 8 hrs) in Wistar rat at 10 mg/kg, po by LC-MS/MS analysis; format: ADME, organism-based; design: dose 10 mg/kg, time < 8 hr, route oral; conditions: in vivo; in short: as §3
Rattus norvegicus [14] = assay: Antiinflammatory activity in Wistar rat model of BR103-induced paw edema assessed as reduction in hind paw swelling at 30 mg/kg, po administered via gavage pretreated for 4 hrs followed by BR103 challenge and measured after 30 mins by digital caliper method relative to control; format: functional; design: scale not given: the % may be the effect or the level left
In short: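 For duration of action, antagonist was given at 30 mg/kg by oral gavage in olive oil at 1, 2, 4, 6, 8 or 12 h before intraplantar BR103 (350 μg/paw) in male Wistar rats. Controls received olive oil 2 h before challenge. Paw thickness and width were measured with calipers at 0 and 0.5 h; n = 3 per group.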

[15] = target: T3, C5a anaphylatoxin chemotactic receptor 1 (Homo sapiens) (UniProt P21730); assay: Antagonist activity at C5a receptor in human MDM cells assessed as inhibition of C5a-induced intracellular calcium release preincubated for 30 mins followed by C5a addition and measured at 1 sec interval for => 200 secs by Fluo-3 AM dye-based FLIPR assay; format: functional, cell-based
T3 sequence (whole entry): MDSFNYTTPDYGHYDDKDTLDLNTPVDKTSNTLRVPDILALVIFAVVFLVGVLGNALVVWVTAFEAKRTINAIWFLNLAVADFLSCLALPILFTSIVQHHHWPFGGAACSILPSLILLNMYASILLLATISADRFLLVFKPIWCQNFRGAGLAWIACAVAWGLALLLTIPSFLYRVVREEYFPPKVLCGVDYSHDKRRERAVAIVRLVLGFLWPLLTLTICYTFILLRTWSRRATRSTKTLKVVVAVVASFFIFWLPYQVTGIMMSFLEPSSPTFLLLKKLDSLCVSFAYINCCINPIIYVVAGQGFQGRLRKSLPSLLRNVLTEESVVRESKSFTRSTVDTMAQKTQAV
In short: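 HMDMs from CD14+ monocytes after 7 days in M-CSF; 5 × 10⁴ cells/well seeded overnight. Cells loaded 1 h at 37 °C with 4 μM Fluo-3 AM, then washed into HBSS with 2.5 mM probenecid and 20 mM HEPES, pH 7.4. Antagonist preincubated 30 min at 37 °C before C5a. Fluorescence (ex 495/em 520 nm) read every 1 s for ≥200 s.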

[16] = Stability of the compound in rat plasma at 1 mM measured after 4 hrs by LC-MS analysis; format: ADME, cell-free
In short: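 Compound added to rat plasma from 1 mM DMSO stock (stock concentration) and incubated at 37 °C. Samples taken at 0, 5, 15, 30, 60, 120 and 240 min, quenched in MeCN/H₂O 9:1, centrifuged and analyzed by LC-MS. Plasma activity checked with SLIGRL-NH₂.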

[17] = target: T2, C3a anaphylatoxin chemotactic receptor; assay: Agonist activity at C3a receptor in human MDM cells assessed as induction of intracellular calcium release measured at 1 sec interval for => 200 secs by Fluo-3 AM dye-based FLIPR assay; format: cell-based
In short: (§6)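 HMDMs were differentiated from CD14⁺ monocytes with M-CSF (100 ng/mL) for 7 days and seeded overnight at 5 × 10⁴ cells/well. Cells were loaded with 4 μM Fluo-3 AM for 1 h at 37 °C, then placed in HBSS with 2.5 mM probenecid and 20 mM HEPES, pH 7.4. Agonist was added on FLIPR and read at ex 495/em 520 nm. EC50 is relative to the maximum from 1 μM C3a; n ≥ 3.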

[18] = AUC (0 to 8 hrs) in Wistar rat at 0.5 mg/kg, iv by LC-MS/MS analysis; format: ADME, organism-based; design: time < 8 hr, dose 0.5 mg/kg, route intravenous; conditions: in vivo; in short: as §3
[19] = target: T2, C3a anaphylatoxin chemotactic receptor; assay: Partial agonist activity at C3a receptor in human MDM cells assessed as induction of intracellular calcium release at higher concentration measured at 1 sec interval for => 200 secs by Fluo-3 AM dye-based FLIPR assay relative to control; format: cell-based; in short: as §6
[20] = Tmax in Wistar rat at 10 mg/kg, po by LC-MS/MS analysis; format: ADME, organism-based; conditions: in vivo; in short: as §3
[21] = Stability of the compound in rat plasma at 1 mM measured after 10 mins by LC-MS analysis; format: ADME, cell-free; conditions: 1000 µM
[22] = AUC (0 to 8 hrs) in Wistar rat at 1 mg/kg, iv by LC-MS/MS analysis; format: ADME, organism-based; design: time < 8 hr, dose 1 mg/kg, route intravenous; conditions: in vivo; in short: as §3
[23] = Clearance in Wistar rat at 1 mg/kg, iv by LC-MS/MS analysis; format: ADME, organism-based; conditions: in vivo; in short: as §3
[24] = target: T1, C3a anaphylatoxin chemotactic receptor (Homo sapiens); assay: as §4; format: functional, cell-based; in short: as §5
[25] = Volume of distribution in Wistar rat at 1 mg/kg, iv by LC-MS/MS analysis; format: ADME, organism-based; conditions: in vivo; in short: as §3
[26] = Elimination half-life in Wistar rat at 1 mg/kg, iv by LC-MS/MS analysis; format: ADME, organism-based; conditions: in vivo, read-out: beta t1/2; in short: as §3
Rattus norvegicus [27] = assay: Antiinflammatory activity in Wistar rat model of BR103-induced paw edema assessed as reduction in hind paw swelling at <30 mg/kg, po administered via gavage pretreated for 2 hrs followed by BR103 challenge and measured after 0.5 to 2 hrs by digital caliper method; format: functional, organism-based

SMILES	inhibition [1]	IC50 [2]	Ratio IC50 [4]	Cmax [5]	metabolised at 1 h, 1 µM [6]	Ratio IC50 [8]	Activity (Rattus norvegicus [10])	IC50 ([12]; read-out: IC50)	AUC(0-t) at 8 h [13]	inhibition [15]	Stability [16]	EC50 ([17]; read-out: EC50)	EC50 ([17]; read-out: pEC50 (converted))	Tmax [20]	also measured
N=C(N)NCCC[C@H](NC(=O)c1ccc(C(c2ccccc2)c2ccccc2)s1)C(=O)O	Dose-dependent effect	4 nM	15	91 ng/mL	60%	100	20%	85 nM	436 ng·h/mL	inactive	Stable	> 100000 nM	> 100000 nM	3.5 h	Vd [3]: 0.4 L; clearance [7]: 10.3 mL/min/kg; inhibition [9]: Dose-dependent effect; half-life [11]: 0.533 h; Activity (Rattus norvegicus [14]): <=60%; AUC(0-t) at 8 h [18]: 811 ng·h/mL; Activity [19]: 30 to 80%
CC(C)C[C@H](NC(=O)OC(C)(C)C)C(=O)N[C@@H](C)C(=O)N[C@@H](CCCNC(=N)N)C(=O)O (HELM PEPTIDE1{[CC(C)(C)OC(=O)[*:2]].L.A.R}$$$$V2.0)															Stability [21]: Unstable
Cc1cc(C(c2ccccc2)c2ccccc2)sc1C(=O)N[C@@H](CCCNC(=N)N)C(=O)O	Dose-dependent effect	2 nM	100	23 ng/mL	40%	100	49%	7 nM	90 ng·h/mL	inactive	Stable	> 100000 nM	> 100000 nM	4 h	AUC(0-t) at 8 h [22]: 779 ng·h/mL; clearance [23]: 18 mL/min/kg; inhibition [24]: Dose-dependent effect; Vd [25]: 0.7 L; half-life [26]: 0.75 h
N=C(N)NCCC[C@H](NC(=O)COCC(c1ccccc1)c1ccccc1)C(=O)O	Dose-dependent effect	540 nM						1300 to 3800 nM				> 100000 nM	> 100000 nM		IC50 ([12]; read-out: pIC50 (converted)): 3980 nM; Activity (Rattus norvegicus [27]): inactive
